In ChEMBL document CHEMBL6071188, “Synthesis and In Vivo Profiling of Desymmetrized Antimalarial Trioxolanes with Diverse Carbamate Side Chains” (ACS Med Chem Lett, 2024):
≈ marks a conversion by molar mass, not a printed value. Calls of active or inactive are those of the source. The calls are words filed in the database; no cut-off is given here.

What was measured:
[1] = Oral bioavailability in male CD1 mouse at 10 mg/kg measured upto 24 hrs; assay type: ADME, organism-based; settings: in vivo
Outline: (§1)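 Male CD1 mice, n = 3 per group, dosed IV at 3 mg/kg or PO at 10 mg/kg in 10% DMSO/50% PEG400/40% of 20% HP-β-CD in water. Samples below the limit of quantitation excluded from parameters and mean concentrations.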

[2] = Solubility of the compound in PBS buffer at pH 7.4; assay type: physicochemical
[3] = Clearance in male CD1 mouse at 3 mg/kg, iv measured upto 24 hrs; assay type: ADME, organism-based; settings: in vivo; outline: as §1
[4] = Toxicity in female Swiss Webster mouse infected with Plasmodium berghei assessed as drug tolerance at 10 mg/kg, po administered once daily for 2 days and measured upto 30 days; assay type: organism-based; settings: in vivo, 720 h, time 30 day
Outline: (§2)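 Female Swiss Webster mice (~20 g) infected ip with 10^6 P. berghei-infected erythrocytes from a donor mouse. Dosing by oral gavage once daily for 1–2 days starting 1 h post-inoculation, in 10% DMSO/50% PEG400/40% of 20% HP-β-CD in water. Five mice per arm. Daily Giemsa smears from day 7, counting infected cells per 1000 erythrocytes. Body weight tracked. Euthanasia at >50% parasitemia or >15% weight loss. Followed to day 30; cure means no parasitemia at day 30. Survival reported as the day of the longest-surviving mouse.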

[5] = Volume of distribution at steady state in male CD1 mouse at 3 mg/kg, iv measured upto 24 hrs; assay type: ADME, organism-based; settings: in vivo; outline: as §1
Plasmodium berghei [6] = assay: Antiplasmodial activity against Plasmodium berghei infected in female Swiss Webster mouse model assessed as survival at 10 mg/kg, po administered once daily for 2 days and measured upto 30 days; assay type: functional; settings: time 30 day; outline: as §2
Plasmodium berghei [7] = assay: Antiplasmodial activity against Plasmodium berghei infected in female Swiss Webster mouse model assessed as reduction in parasitemia at 20 mg/kg, po administered once daily for 2 days and measured upto 30 days by giemsa staining based microscopic analysis; assay type: functional, organism-based; settings: time 30.0 day; outline: as §2
[8] = Metabolic stability in human liver microsomes assessed as intrinsic clearance; assay type: ADME, Microsome; settings: for microsomal CLint: liver microsomes, read-out: CLH
[9] = AUClast in male CD1 mouse at 10 mg/kg, po measured upto 24 hrs; assay type: ADME, organism-based; settings: in vivo; outline: as §1
[10] = Half life in male CD1 mouse at 10 mg/kg, po measured upto 24 hrs; assay type: ADME, organism-based; settings: in vivo
Plasmodium berghei [11] = assay: Antiplasmodial activity against Plasmodium berghei infected in female Swiss Webster mouse model assessed as reduction in parasitemia at 20 mg/kg, po administered as a single dose and monitored for 30 days by giemsa staining based microscopic analysis; settings: time 30.0 day
Plasmodium berghei [12] = assay: Antiplasmodial activity against Plasmodium berghei infected in female Swiss Webster mouse model assessed as survival at 20 mg/kg, po administered once daily for 1 day
[13] = Solubility of the compound in PBS buffer at pH 7.4 at 2 mg/ml incubated for 5 to 6 hrs by LC-MS analysis; assay type: physicochemical; settings: time 5-6 hrs
Plasmodium berghei [14] = assay: Antiplasmodial activity against Plasmodium berghei infected in female Swiss Webster mouse model assessed as survival at 20 mg/kg, po […]; assay type: functional; outline: as §2
[15] = Toxicity in female Swiss Webster mouse infected with Plasmodium berghei assessed as drug tolerance at 20 mg/kg, […]; assay type: organism-based; settings: in vivo, po
Plasmodium berghei [16] = assay: Antiplasmodial activity against Plasmodium berghei infected in female Swiss Webster mouse model assessed as cure rate at 40 mg/kg, po measured upto 30 days relative to control; assay type: functional; settings: time <= 30 day
[17] = Toxicity in female Swiss Webster mouse infected with Plasmodium berghei assessed as drug tolerance at 50 mg/kg, […]; assay type: organism-based; settings: in vivo, po; outline: as §2
[18] = Toxicity in female Swiss Webster mouse infected with Plasmodium berghei assessed as drug tolerance at 4 mg/kg, po administered once daily for 2 days and measured upto 30 days; assay type: organism-based; settings: in vivo, 720 h, time 30 day; outline: as §2
Plasmodium berghei [19] = assay: Antiplasmodial activity against Plasmodium berghei infected in female Swiss Webster mouse model assessed as survival at 4 mg/kg, po administered once daily for 2 days and measured upto 30 days; assay type: functional; settings: time 30 day; outline: as §2
Plasmodium berghei [20] = assay: Antiplasmodial activity against Plasmodium berghei infected in female Swiss Webster mouse model assessed as survival at 50 mg/kg, […]; assay type: functional; settings: route po; outline: as §2
Plasmodium berghei [21] = assay: Antiplasmodial activity Plasmodium berghei ANKA infected in female NMRI mouse model assessed as cure rate at 10 mg/kg, po administered as three consecutive dose daily for 24 to 72 hrs post infection by giemsa staining based microscopy analysis relative to control; assay type: functional; settings: time 24-72 hrs
[22] = Oral bioavailability in rat at 17.4 mg/kg by LC-MS analysis; assay type: ADME, organism-based; settings: in vivo
Plasmodium falciparum = assay: Antiplasmodial activity against Plasmodium falciparum W2 infected in human erythrocytes assessed as inhibition of parasitic growth incubated for 72 hrs by YOYO-1 staining based FACScalibur flow cytometry analysis; assay type: functional, organism-based; settings: W2, Erythrocyte
Outline: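 P. falciparum W2 grown at 2% hematocrit in RPMI 1640 with 0.5% AlbuMAX II, 0.1 mM hypoxanthine and 25 mM HEPES pH 7.4, at 37 °C under 5% O2/5% CO2/90% N2. Twelve concentrations (3-fold steps, 10 μM to 0.06 nM) or DMSO, 72 h. Cells fixed in 2% formaldehyde, permeabilized, stained with 25 nM YOYO-1 (≥24 h, 4 °C). Parasitemia by flow cytometry on 5 × 10^4 cells. IC50 from 3 replicates.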

Work on `NCCNC(=O)O[C@H]1CCC[C@@]2(C1)OOC1(O2)C2CC3CC(C2)CC1C3` (stereo partly drawn) yielded an F [1] of 43.1%, a solubility kinetic [2] of 144 µM (≈ 52.8 µg/mL) and a CL [3] of 66 mL/min/kg. The Activity [4] was “Non-Toxic”, the Vdss [5] was 2.33 L/kg and the Survival (Plasmodium berghei [6]) was 30 days. The Activity (Plasmodium berghei [7]) was “Active”, the microsomal intrinsic clearance ([8]; microsomes) was 23.1 µL/min/mg and the AUClast [9] was 1038 ng·h/mL. For the same compound, the t1/2 [10] was 1.66 h.

With `c1cc([C@H]2CC[C@]3(CC2)OO[C@]2(O3)C3CC4CC(C3)CC2C4)ccc1OCCN1CCOCC1` the Activity (Plasmodium berghei [11]) was “Active”, the Survival (Plasmodium berghei [12]) was 30 days and the solubility [13] was 0.181 µM (≈ 0.085 µg/mL).

Work on “(S,S)-dispiro[adamantane-2,3'-[1,2,4]trioxolane-5',1''-cyclohexan]-3''-yl-piperidine-1-carboxylate” yielded a Survival (Plasmodium berghei [14]) of 7 days.

For `CC(C)(N)CNC(=O)O[C@@H]1CCC[C@]2(C1)OOC1(O2)C2CC3CC(C2)CC1C3` (stereo partly drawn), the F [1] was 39.3%, the Activity [15] was “Non-Toxic” and the Survival (Plasmodium berghei [12]) was 12 days. It also gave a CL [3] of 108 mL/min/kg, a Vdss [5] of 2.79 L/kg and a microsomal CLint [8] of 12.8 µL/min/mg. It also gave an AUClast [9] of 555 ng·h/mL and a t1/2 [10] of 2.09 h.

With `CC(C)(N)CNC(=O)O[C@H]1CCC[C@@]2(C1)OOC1(O2)C2CC3CC(C2)CC1C3` (stereo partly drawn) the F [1] was 38.9%, the Activity [15] was “Non-Toxic” and the Survival (Plasmodium berghei [12]) was 20 days. The solubility kinetic [2] was 174 µM (≈ 68.6 µg/mL), the CL [3] was 77 mL/min/kg and the Activity [4] was “Non-Toxic”. For the same compound, the Vdss [5] was 2.5 L/kg, the Survival (Plasmodium berghei [6]) was 30 days and the Activity (Plasmodium berghei [7]) was “Active”. The microsomal CLint [8] was under 11.5 µL/min/mg, the AUClast [9] was 818 ng·h/mL and the t1/2 [10] was 1.44 h.

With `NC1CCN(C(=O)O[C@@H]2CCC[C@]3(C2)OOC2(O3)C3CC4CC(C3)CC2C4)CC1` (stereo partly drawn) the Activity [15] was “Non-Toxic”, the Survival (Plasmodium berghei [12]) was 11 days and the Activity (Plasmodium berghei [16]) was 20%. For the same compound, the solubility kinetic [2] was 145 µM (≈ 58.9 µg/mL), the Activity [17] was “Non-Toxic” and the Activity [4] was “Non-Toxic”. The Survival (Plasmodium berghei [6]) was 12 days, the Activity [18] was “Non-Toxic” and the Survival (Plasmodium berghei [19]) was 11 days. It also gave a Survival (Plasmodium berghei [20]) of 12 days.

With `CC(C)(N)CNC(=O)C[C@H]1CC[C@]2(CC1)OO[C@]1(O2)C2CC3CC(C2)CC1C3` the Activity (Plasmodium berghei [16]) was 100%, the Activity [4] was “Non-Toxic” and the Activity (Plasmodium berghei [21]) was 67%. It also gave a Survival (Plasmodium berghei [6]) of 14 days, a bioavailability [22] of 35% and a microsomal CLint [8] of under 7 µL/min/mg. For the same compound, the solubility [13] was 504 µM (≈ 198 µg/mL).

`NC1(CNC(=O)O[C@@H]2CCC[C@]3(C2)OOC2(O3)C3CC4CC(C3)CC2C4)CC1` (stereo partly drawn) gave an EC50 (Plasmodium falciparum) of 1.5 nM and a microsomal CLint [8] of 41.7 µL/min/mg.
